# A selection: hits, their analogues and other compounds. The true share with any hit is near 2.6%.
# Platelet DG rel – inhibitors of platelet dense granule secretion, primary screen, cell-based, MLPCN, human platelets; inhibition, %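 (compounds screened at 7.5 µM in platelet-rich plasma)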; 300,000 compounds, 0.22% hits; human platelet-rich plasma, SFLLRN dense granule ATP release, luminescence;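 active = mean replicate score, as percent of positive control, at or above 50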
# SENP6 inh – SENP6 protease inhibitors, primary screen, biochemical, luminescence, uHTS. 330,000 compounds, 1.8% hits. Sentrin-specific protease 6 (Homo sapiens), Q9GZR1. Recombinant SENP6 catalytic domain, aminoluciferin luminescence. AID 2599, 2010. inhibition, % at 10 µM;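 active = inhibition above about 50% at the single tested dose, limit read from the data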
# SENP7 inh – SENP7 protease inhibitors, primary screen, biochemical, luminescence, uHTS. recombinant SENP7, Z-RLRGG-aminoluciferin luminescence, 40 min. inhibition, % at 5 µM. 330,000 compounds, 1.5% hits;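 active = inhibition above about 50% at the single test dose, limit read from the data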
# SENP8 block-1 – human SENP8 protease inhibitors, primary screen, biochemical, fluorescence, Nedd8 protein substrate, uHTS. Sentrin-specific protease 8 (Homo sapiens), Q96LD8. recombinant SENP8. inhibition, % at 20 µM. 360,000 compounds, 0.64% hits. AID 602440, 2012; in the data active = inhibition mostly above about 40%, no sharp cut-off; inactive = mostly below about 27%
# SENP8 block-2 – SENP8 protease inhibitors, primary screen, biochemical, luminescence; 330,000 compounds, 1.2% hits; AID 2540, 2010; purified SENP8, Z-RLRGG-aminoluciferin cleavage; inhibition, % at 10 µM; Sentrin-specific protease 8 (Homo sapiens), Q96LD8; in the data active = inhibition above about 50%
# SENP1 FRET inh – human SENP1 catalytic domain inhibitors, primary screen, biochemical, FRET, uHTS. Sentrin-specific protease 1 (Homo sapiens), Q9P0U3. recombinant SENP1 catalytic domain, CyPet-SUMO1-YPet FRET cleavage. inhibition, % at 10 µM. 360,000 compounds, 0.21% hits;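 active = inhibition at least 30% at 10 µM, raw YFP signal under a set limit, fluorescence ratio 0.5 to 1.5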
# Target sequence (Q9P0U3 419-644 limits assumed): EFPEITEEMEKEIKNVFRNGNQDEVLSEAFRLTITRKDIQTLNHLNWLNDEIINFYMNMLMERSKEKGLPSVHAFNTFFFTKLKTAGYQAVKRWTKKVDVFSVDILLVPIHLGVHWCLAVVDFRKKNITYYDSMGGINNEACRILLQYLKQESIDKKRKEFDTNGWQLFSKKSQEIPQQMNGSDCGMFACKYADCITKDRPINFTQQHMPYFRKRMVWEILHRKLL
#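 Controls: no-enzyme wells low, DMSO-plus-enzyme wells high control. Test system: human recombinant His6-tagged SENP1 catalytic domain enzyme. Reagent: SFCypet-SUMO1-SFYpet FRET protein substrate, 25 nM final. Doses: one dose per compound, 10 µM, 0.5% DMSO. Detection: FRET, CFP and YFP emission. Timing: 50 min reaction at room temperature.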
# SENP8 conf – SENP8 protease inhibitors, retest, confirmation, biochemical, luminescence, single concentration | shares compounds with SENP7 inh | Recombinant SENP8, Z-RLRGG-aminoluciferin luminescence, 60 min | inhibition, % at 12.5 µM | 6,200 compounds, 40% hits | AID 488912, 2010;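 active = mean inhibition across replicates above about 50%, limit read from the data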
# SENP6 conf – SENP6 protease inhibitors, confirmation, biochemical, luminescence, single concentration; shares compounds with SENP7 inh; recombinant SENP6, Z-RLRGG-aminoluciferin luminescence; inhibition, % at 12.5 µM; 6,200 compounds, 58% hits; AID 488915, 2010
# SENP7 confirm – SENP7 protease inhibitors, retest, confirmation, biochemical, luminescence, single concentration; shares compounds with SENP7 inh; recombinant SENP7, Z-RLRGG-aminoluciferin luminescence, 40 min; inhibition, % at 12.5 µM; 6,200 compounds, 69% hits; AID 488917, 2010
# Casp3 SENP sel – caspase-3 protease inhibitors, confirmation, selectivity assay for SENP inhibitor project, biochemical, single concentration; purified caspase-3, Z-DEVD-aminoluciferin luminescence, 60 min; AID 488918, 2010; inhibition, % at 12.5 µM; shares compounds with SENP7 inh; 6,200 compounds, 60% hits;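 active = mean inhibition above about 50%, limit read from the data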
# Target sequence (P42574 28-227 limits assumed): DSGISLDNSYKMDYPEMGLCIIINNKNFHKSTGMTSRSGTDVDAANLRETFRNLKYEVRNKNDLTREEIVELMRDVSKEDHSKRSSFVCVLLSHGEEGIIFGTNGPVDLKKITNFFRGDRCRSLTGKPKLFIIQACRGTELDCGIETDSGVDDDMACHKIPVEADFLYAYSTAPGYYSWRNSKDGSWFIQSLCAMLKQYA
# SENP luc ctr – luminescence interference (SENP counter-screen). inhibition, % at 12.5 µM. shares compounds with SENP7 inh. Pre-incubated SENP8/Z-RLRGG-aminoluciferin, luciferase luminescence interference. 6,200 compounds, 39% hits. AID 488919;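 active = mean inhibition above about 50% when retested at one dose, limit read from the data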
# Numbers stand for hits; . = inactive; / = no result given.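 The calls were made as follows, unless noted: active = mean inhibition above about 50% in the one-dose retest (limit read from the data); inactive = the rest.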
SMILES,Platelet DG rel,SENP6 inh,SENP7 inh,SENP8 block-1,SENP8 block-2,SENP1 FRET inh,SENP8 conf,SENP6 conf,SENP7 confirm,Casp3 SENP sel,SENP luc ctr
COc1cccc(C(=O)O/N=C(\N)c2ccc(C)cc2)c1,.,73.0,83.3,.,57.5,.,74.2,75.9,93.4,79.0,57.7
Cc1ccc(S(=O)(=O)Cc2ccc(C(=O)OCc3ccccc3)cc2)cc1,.,.,.,.,.,.,/,/,/,/,/
Oc1c(C=NCc2ccncc2)sc2ccccc12,.,.,.,/,.,/,/,/,/,/,/
COc1ccc2nc(NC(=O)c3cccs3)sc2c1,.,96,97,.,94,.,.,.,.,.,.
O=C(Nc1sc2c(c1C(=O)O)CCCCC2)c1ccco1,.,97,88,.,93,.,96,97,101,96,95
O=[N+]([O-])c1ccc(O)c(/C=N/Nc2ccccc2Cl)c1,.,50,50,.,.,.,.,.,.,.,.
O=c1[nH]c(-c2ccccc2)cnc1-c1ccccc1,.,52,74,.,.,.,.,.,.,.,.
Cc1ccc(/C=N/N=C/c2ccc(C)s2)s1,.,77,63,.,.,.,.,60,82,.,.
O=C(Nc1ccc2ccccc2c1)c1cccc([N+](=O)[O-])c1,.,.,.,.,.,.,/,/,/,/,/
COc1ccc(OC)c(NC(=O)c2cc3sccc3n2C)c1,.,.,.,.,.,.,/,/,/,/,/
O=c1sc2ccccc2c(N2CCCC2)c1[N+](=O)[O-],.,.,.,.,.,.,/,/,/,/,/
Cc1oc(/N=C/c2ccc(O)cc2O)c(C#N)c1C,.,57.4,.,.,.,.,81.3,82.3,93.9,55.5,.
O=C(OCc1nc2ccccc2[n+]([O-])c1C(=O)c1ccccc1)c1cccs1,.,.,.,.,.,.,/,/,/,/,/
Cc1cccc(NC(=O)c2ccc3c(Cl)c4c(nc3c2)CCCC4)n1,.,.,87,.,.,.,.,.,.,.,.
COc1cccc(N/C=C/C(=O)c2ccc(OC)c(OC)c2)c1,.,89,75,.,64,.,.,70,93,70,.
Cc1csc(NC(=O)c2cccs2)n1,.,.,.,.,.,.,/,/,/,/,/
COC(=O)c1ccc(N/C(=N/S(=O)(=O)c2ccccc2)c2ccccc2)cc1,.,.,.,.,.,.,/,/,/,/,/
Cc1ccc(S(=O)(=O)N2CCN(C(=O)COC(=O)COc3cccc4c3OC(C)(C)C4)CC2)cc1,.,.,.,.,.,.,/,/,/,/,/
CCCCCCNc1ccc(C(=O)OCC)cc1,/,/,/,.,/,.,/,/,/,/,/
COc1cc(OC)c(NC2=CC(=O)C(=O)c3ccccc32)cc1Cl,.,79,53,.,70,.,.,87,73,.,.
c1ccc(CSc2ncnc3c2cnn3-c2ccccc2)cc1,.,71,72,.,54,.,.,.,.,.,.
